Results: ChEMBL document CHEMBL4177648, “Benzofuran-dihydropyridine hybrids: A new class of potential bone anabolic agents” (Bioorg Med Chem, 2017)
pEC50: −log10 of the molar value. The source made the active and inactive calls. No cut-off for these calls is given here.

Legend:
[1] = system: Calvarial osteoblast; assay: Anabolic activity in rat calvarial osteoblasts assessed as induction of alkaline phosphatase activity at 100 uM after 48 hrs in presence of beta-glycerophosphate and ascorbic acid by p-nitrophenyl phosphate substrate based assay (reference value: 1 to 1.21); format: functional
[2] = system: Calvarial osteoblast; assay: Anabolic activity in rat calvarial osteoblasts assessed as induction of alkaline phosphatase activity at 1 pM after 48 hrs in presence of beta-glycerophosphate and ascorbic acid by p-nitrophenyl phosphate substrate based assay (reference value: 1 to 1.21); format: functional
[3] = system: Calvarial osteoblast; assay: Anabolic activity in rat calvarial osteoblasts assessed as induction of alkaline phosphatase activity after 48 hrs in presence of beta-glycerophosphate and ascorbic acid by p-nitrophenyl phosphate substrate based assay; format: functional, cell-based
[4] = system: Calvarial osteoblast; assay: Anabolic activity in rat calvarial osteoblasts assessed as induction of alkaline phosphatase activity at 1 uM after 48 hrs in presence of beta-glycerophosphate and ascorbic acid by p-nitrophenyl phosphate substrate based assay (reference value: 1 to 1.21); format: functional
[5] = system: Calvarial osteoblast; assay: Anabolic activity in rat calvarial osteoblasts assessed as induction of alkaline phosphatase activity at 10 nM after 48 hrs in presence of beta-glycerophosphate and ascorbic acid by p-nitrophenyl phosphate substrate based assay (reference value: 1 to 1.21); format: functional
[6] = system: Calvarial osteoblast; assay: Anabolic activity in rat calvarial osteoblasts assessed as induction of alkaline phosphatase activity at 100 pM after 48 hrs in presence of beta-glycerophosphate and ascorbic acid by p-nitrophenyl phosphate substrate based assay (reference value: 1 to 1.21); format: functional
[7] = system: Calvarial osteoblast; assay: Upregulation of Runx2 mRNA levels in rat calvarial osteoblasts at 1 uM after 48 hrs by qRT-PCR analysis relative to control; format: functional
Procedure, shortened: (§1)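 Rat pup calvarial osteoblasts were treated for 48 h with compound. Total RNA was extracted with TRIzol and checked by A260 and A260/A280. qRT-PCR used 45 cycles (94 °C, 62 °C, 72 °C steps) and was normalised to GAPDH. Fold change is over untreated cells; n=5, mean ± SEM.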

[8] = system: Calvarial osteoblast; assay: Upregulation of Osx mRNA levels in rat calvarial osteoblasts at 1 uM after 48 hrs by qRT-PCR analysis relative to control; format: functional; procedure, shortened: as §1
[9] = system: Calvarial osteoblast; assay: Induction of mineralization in rat calvarial osteoblasts at 1 uM after 21 days by Alizarin-red dye based assay; format: functional, cell-based
Procedure, shortened: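 Rat pup calvarial osteoblasts were seeded at 1×10^4 cells/well in differentiation medium with compound. Medium was changed every other day for 21 days. Cells were fixed in 4% paraformaldehyde and stained with 40 mM Alizarin red (pH 4.5). Stain was extracted with 10% acetic acid, heated to 85 °C, and neutralised with NH4OH. Absorbance was read at 405 nm.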

[10] = system: Calvarial osteoblast; assay: Upregulation of Bmp2 mRNA levels in rat calvarial osteoblasts at 1 uM after 48 hrs by qRT-PCR analysis relative to control; format: functional; procedure, shortened: as §1
[11] = system: Calvarial osteoblast; assay: Upregulation of ALP mRNA levels in rat calvarial osteoblasts at 1 uM after 48 hrs by qRT-PCR analysis relative to control; format: functional; procedure, shortened: as §1
[12] = system: Calvarial osteoblast; assay: Upregulation of Col1 mRNA levels in rat calvarial osteoblasts at 1 uM after 48 hrs by qRT-PCR analysis relative to control; format: functional; procedure, shortened: as §1

Compound	OD [1]	OD [2]	pEC50 [3]	OD [4]	OD [5]	OD [6]	fold change (FC) [7]	fold change (FC) [8]	Activity [9]	fold change (FC) [10]	fold change (FC) [11]	fold change (FC) [12]
CCC(C)c1cc(C=O)cc2cc(C(=O)c3ccc(OC)cc3)oc12 (centres undefined)	0.58	1.35	8.00	1.21	1.59	1.49	–	–	–	–	–	–
CCC(C)c1cc(C2C(C(=O)OC)=C(C)NC3=C2C(=O)CCC3)cc2cc(C(=O)c3ccc(C)cc3)oc12 (centres undefined)	0.25	0.99	–	0.84	1.17	1.12	–	–	–	–	–	–
COC(=O)C1=C(C)NC2=C(C(=O)CCC2)C1c1cc(C(C)(C)C)c2oc(C(=O)c3ccc(OC)cc3)cc2c1 (centres undefined)	0.32	1.19	–	1.17	1.07	1.01	–	–	–	–	–	–
CCOC(=O)C1=C(C)NC2=C(C(=O)CCC2)C1c1cc(C(C)CC)c2oc(C(=O)c3ccc(Cl)cc3)cc2c1 (centres undefined)	0.31	0.9	–	0.79	1.04	1.02	–	–	–	–	–	–
CCC(C)c1cc(C=O)cc2cc(C(=O)c3ccc(Cl)cc3)oc12 (centres undefined)	0.26	0.98	–	0.77	0.96	0.78	–	–	–	–	–	–
CCC(C)c1cc(C2C(C(=O)OC)=C(C)NC3=C2C(=O)CCC3)cc2cc(C(=O)c3ccc(Cl)cc3)oc12 (centres undefined)	0.5	1.39	–	1.31	1.34	1.48	–	–	–	–	–	–
COc1ccc(C(=O)c2cc3cc(C=O)cc(C(C)(C)C)c3o2)cc1	0.59	1.33	–	1.26	1.7	1.5	–	–	–	–	–	–
CCOC(=O)C1=C(C)NC2=C(C(=O)CCC2)C1c1cc(C(C)(C)C)c2oc(C(=O)c3ccc(OC)cc3)cc2c1 (centres undefined)	0.29	1.14	–	1.77	1.17	1.14	–	–	–	–	–	–
CCC(C)c1cc(C2C(C(=O)OC)=C(C)NC3=C2C(=O)CC(C)(C)C3)cc2cc(C(=O)c3ccc(Cl)cc3)oc12 (centres undefined)	0.23	1.08	–	0.23	0.86	0.85	–	–	–	–	–	–
CCc1cc(C=O)cc2cc(C(=O)c3ccc(OC)cc3)oc12	0.29	1.09	–	1.03	1.24	1.11	–	–	–	–	–	–
CCOC(=O)C1=C(C)NC2=C(C(=O)CC(C)(C)C2)C1c1cc(CC)c2oc(C(=O)c3ccc(OC)cc3)cc2c1 (centres undefined)	0.5	1.24	–	1.72	1.65	1.45	–	–	–	–	–	–
CCc1cc(C2C(C(=O)OC)=C(C)NC3=C2C(=O)CC(C)(C)C3)cc2cc(C(=O)c3ccc(OC)cc3)oc12 (centres undefined)	0.18	1.26	–	1.2	1.19	0.73	–	–	–	–	–	–
CCOC(=O)C1=C(C)NC2=C(C(=O)CC(C)(C)C2)C1c1cc(C(C)(C)C)c2oc(C(=O)c3ccc(OC)cc3)cc2c1 (centres undefined)	0.36	1.04	–	1.15	1.47	1.53	–	–	–	–	–	–
CCC(C)c1cc(C=O)cc2cc(C(=O)c3ccc([N+](=O)[O-])cc3)oc12 (centres undefined)	0.31	1.04	–	1.08	0.73	0.66	–	–	–	–	–	–
CCC(C)c1cc(C2C(C(=O)OC)=C(C)NC3=C2C(=O)CCC3)cc2cc(C(=O)c3ccc([N+](=O)[O-])cc3)oc12 (centres undefined)	0.25	0.65	–	0.82	0.82	0.72	–	–	–	–	–	–
CCC(C)c1cc(C=O)cc2cc(C(=O)c3ccc(C)cc3)oc12 (centres undefined)	0.3	1.23	7.50	1.42	1.41	1.16	–	–	–	–	–	–
CCOC(=O)C1=C(C)NC2=C(C(=O)CC(C)(C)C2)C1c1cc(C(C)CC)c2oc(C(=O)c3ccc(OC)cc3)cc2c1 (centres undefined)	0.51	1.08	–	1.13	1.3	0.82	–	–	–	–	–	–
CCC(C)c1cc(C2C(C(=O)OC)=C(C)NC3=C2C(=O)CC(C)(C)C3)cc2cc(C(=O)c3ccc(C)cc3)oc12 (centres undefined)	0.37	1.08	–	1.13	1.11	1.16	–	–	–	–	–	–
CCOC(=O)C1=C(C)NC2=C(C(=O)CCC2)C1c1ccccc1 (centres undefined)	0.74	1.26	–	1.44	1.43	1.25	–	–	–	–	–	–
CCOC(=O)C1=C(C)NC2=C(C(=O)CCC2)C1c1cc(CC)c2oc(C(=O)c3ccc(OC)cc3)cc2c1 (centres undefined)	0.41	1.32	5.00	1.8	1.64	1.49	2 - 5.5	2 - 5.5	Active	2 - 5.5	2 - 5.5	2 - 5.5
CCOC(=O)C1=C(C)NC2=C(C(=O)CC(C)(C)C2)C1c1ccccc1 (centres undefined)	0.58	1.03	–	1.23	1.41	1.41	–	–	–	–	–	–
CCOC(=O)C1=C(C)NC2=C(C(=O)CCC2)C1c1cc(C(C)CC)c2oc(C(=O)c3ccc([N+](=O)[O-])cc3)cc2c1 (centres undefined)	0.37	1.12	–	0.69	0.89	0.82	–	–	–	–	–	–
CCC(C)c1cc(C2C(C(=O)OC)=C(C)NC3=C2C(=O)CCC3)cc2cc(C(=O)c3ccc(OC)cc3)oc12 (centres undefined)	0.37	1.37	–	1.34	1.09	1.34	–	–	–	–	–	–
CCC(C)c1cc(C2C(C(=O)OC)=C(C)NC3=C2C(=O)CC(C)(C)C3)cc2cc(C(=O)c3ccc([N+](=O)[O-])cc3)oc12 (centres undefined)	0.3	0.98	–	0.76	1.06	1.03	–	–	–	–	–	–
CCC(C)c1cc(C2C(C(=O)OC)=C(C)NC3=C2C(=O)CC(C)(C)C3)cc2cc(C(=O)c3ccc(OC)cc3)oc12 (centres undefined)	0.29	0.97	–	1.26	1.14	0.64	–	–	–	–	–	–
COC(=O)C1=C(C)NC2=C(C(=O)CC(C)(C)C2)C1c1cc(C(C)(C)C)c2oc(C(=O)c3ccc(OC)cc3)cc2c1 (centres undefined)	0.36	0.79	–	1.25	1.1	1.15	–	–	–	–	–	–
